Here are results for two molecules from ChEMBL document CHEMBL4020824, “Discovery of Potent and Orally Bioavailable Dihydropyrazole GPR40 Agonists” (J Med Chem, 2018).

Molecules are shown by their SMILES.

Common to all, as to assay type: ADME, microsome
Data set [1] has as its system Liver. The data set is described as follows: Drug level in rat liver microsomes treated with 2-((4S,5S)-1-(4-((1-(2-Fluoro-5-methoxyphenyl)piperidin-4-yl)-oxy)phenyl)-4-methyl-3-(trifluoromethyl)-4,5-dihydro-1H-pyrazol-5-yl)acetic acid at 1 to 3 uM incubated for 20 mins in presence of NADPH measured after 90 mins by LC/MS/MS analysis. In outline: (§1)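 Human or rat liver microsomal incubations. The read-outs were % parent remaining, % D-ring dealkylation metabolites, % GSH adducts, and half-life (min). The metabolites followed were CYP450-mediated oxidative de-alkylation products (phenols) and GSH conjugates.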
On the technique in general: Liver microsomes are a subcellular fraction often used to study metabolism.

The subject of data set [2] is Liver. The data set is described as follows: Drug level in human liver microsomes treated with 2-((4S,5S)-1-(4-((1-(2-Fluoro-5-methoxyphenyl)piperidin-4-yl)-oxy)phenyl)-4-methyl-3-(trifluoromethyl)-4,5-dihydro-1H-pyrazol-5-yl)acetic acid at 1 to 3 uM incubated for 20 mins in presence of NADPH measured after 90 mins by LC/MS/MS analysis. In outline: as §1
The subject of data set [3] is Liver. The data set is described as follows: Drug level in human liver microsomes treated with 2-((4S,5S)-1-(4-(((3R,4R)-1-(5-Chloro-2-methoxypyridin-4-yl)-3-methylpiperidin-4-yl)oxy)phenyl)-4-methyl-3-(trifluoromethyl)-4,5-dihydro-1H-pyrazol-5-yl)acetic acid at 1 to 3 uM incubated for 20 mins in presence of NADPH measured after 90 mins by LC/MS/MS analysis. In outline: as §1

The test system of data set [4] is Liver. The data set is described as follows: Drug level in rat liver microsomes treated with 2-((4S,5S)-1-(4-(((3R,4R)-1-(5-Chloro-2-methoxypyridin-4-yl)-3-methylpiperidin-4-yl)oxy)phenyl)-4-methyl-3-(trifluoromethyl)-4,5-dihydro-1H-pyrazol-5-yl)acetic acid at 1 to 3 uM incubated for 20 mins in presence of NADPH measured after 90 mins by LC/MS/MS analysis. Put shortly:
as §1

Consider `C[C@@H]1C(C(F)(F)F)=NN(c2ccc(OC3CCN(c4cc(O)ccc4F)CC3)cc2)[C@H]1CC(=O)O`, for which the Drug uptake result with Liver [1] and in the data set on Liver [2] was “Metabolite_Detected” in each case.

With `C[C@@H]1CN(c2cc(O)ncc2Cl)CC[C@H]1Oc1ccc(N2N=C(C(F)(F)F)[C@@H](C)[C@@H]2CC(=O)O)cc1`, the Drug uptake entry with Liver [3] and in the data set on Liver [4] was “Metabolite_Detected” throughout.
